Measurements reported in ChEMBL document CHEMBL4325879, “Optimization of substituted cinnamic acyl sulfonamide derivatives as tubulin polymerization inhibitors with anticancer activity” (Bioorg Med Chem Lett, 2018).
Converted amounts (≈) assume the structure as drawn.

Columns and labels:
Tubulin = Tubulin (Bos taurus, UniProt Q6B856+Q862L2+Q862F3); experiment: Inhibition of bovine brain tubulin polymerization after 20 mins in presence of GTP by spectrophotometric analysis
MCF7 = experiment: Antiproliferative activity against human MCF7 cells after 48 hrs by MTT assay; format: functional, cell-based; details: MCF7, 48 h
Outline: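 MCF-7 human breast cancer cells exposed to compounds for 48 h. Cytotoxicity read by MTT assay. IC50 taken as the concentration giving 50% inhibition of cell growth.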

With `O=C(/C=C/c1ccc2c(c1)OCCCO2)NS(=O)(=O)c1ccc(Br)cc1` the IC50 (Tubulin) was > 100 µM and the IC50 (MCF7) was > 100 µg/mL.

Work on `O=C(/C=C/c1ccc2c(c1)OCO2)NS(=O)(=O)c1ccc(Br)cc1` yielded an IC50 (Tubulin) of 51.59 µM, a pIC50 (Tubulin) of 4.288 and an IC50 (MCF7) of 89 µg/mL (≈ 217 µM).

With `O=C(/C=C/c1ccc2c(c1)OCCCO2)NS(=O)(=O)c1ccc(Cl)cc1` the IC50 (Tubulin) was > 100 µM and the IC50 (MCF7) was > 100 µg/mL.

With `Cc1ccc(S(=O)(=O)NC(=O)/C=C/c2ccc3c(c2)OCCO3)cc1` the IC50 (Tubulin) was 93.33 µM, the pIC50 (Tubulin) was 4.03 and the IC50 (MCF7) was > 100 µg/mL.

`O=C(/C=C/c1ccc2c(c1)OCCO2)NS(=O)(=O)c1ccc(F)cc1` showed an IC50 (Tubulin) of 27.46 µM, a pIC50 (Tubulin) of 4.562 and an IC50 (MCF7) of 52.1 µg/mL (≈ 143 µM).

For `O=C(/C=C/c1ccc2c(c1)OCCO2)NS(=O)(=O)c1ccc(Br)cc1`, the IC50 (Tubulin) was > 100 µM and the IC50 (MCF7) was > 100 µg/mL.

`O=C(/C=C/c1ccc2c(c1)OCCO2)NS(=O)(=O)c1ccccc1` was tested, and the IC50 (Tubulin) was 5.47 µM, the pIC50 (Tubulin) was 5.262 and the IC50 (MCF7) was 2.16 µg/mL (≈ 6.25 µM).

`O=C(/C=C/c1ccc2c(c1)OCO2)NS(=O)(=O)c1ccccc1` gave an IC50 (Tubulin) of 0.88 µM, a pIC50 (Tubulin) of 6.056 and an IC50 (MCF7) of 0.17 µg/mL (≈ 0.513 µM).

In the case of `O=C(/C=C/c1ccc2c(c1)OCCCO2)NS(=O)(=O)c1ccc(F)cc1`, the IC50 (Tubulin) is reported as > 100 µM and the IC50 (MCF7) is reported as > 100 µg/mL.

Compound `O=C(/C=C/c1ccc2c(c1)OCO2)NS(=O)(=O)c1ccc(Cl)cc1` has an IC50 (Tubulin) of 94.72 µM, a pIC50 (Tubulin) of 4.024 and an IC50 (MCF7) of 47.3 µg/mL (≈ 129 µM).

`O=C(/C=C/c1ccc2c(c1)OCCO2)NS(=O)(=O)c1ccc(Cl)cc1` was tested, and the IC50 (Tubulin) was 87.92 µM, the pIC50 (Tubulin) was 4.056 and the IC50 (MCF7) was 51.3 µg/mL (≈ 135 µM).

`COc1cc2c(c(OC)c1OC)-c1ccc(OC)c(=O)cc1[C@@H](NC(C)=O)CC2` [COLCHICINE] showed an IC50 (MCF7) of 0.33 µg/mL (≈ 0.826 µM).

For `O=C(/C=C/c1ccc2c(c1)OCO2)NS(=O)(=O)c1ccc(F)cc1`, the IC50 (Tubulin) was 76.9 µM, the pIC50 (Tubulin) was 4.114 and the IC50 (MCF7) was 74 µg/mL (≈ 212 µM).

`O=C(/C=C/c1ccc2c(c1)OCCCO2)NS(=O)(=O)c1ccccc1` showed an IC50 (Tubulin) of 49.01 µM, a pIC50 (Tubulin) of 4.31 and an IC50 (MCF7) of 53.9 µg/mL (≈ 150 µM).

With `Cc1ccc(S(=O)(=O)NC(=O)/C=C/c2ccc3c(c2)OCO3)cc1` the IC50 (Tubulin) was 40.85 µM, the pIC50 (Tubulin) was 4.389 and the IC50 (MCF7) was 48.9 µg/mL (≈ 142 µM).

`Cc1ccc(S(=O)(=O)NC(=O)/C=C/c2ccc3c(c2)OCCCO3)cc1` was tested, and the IC50 (Tubulin) was > 100 µM and the IC50 (MCF7) was > 100 µg/mL.
